Compound activity deposited in PubChem BioAssay by Broad Institute.
Statin myotox sup = suppressors of simvastatin-induced myotoxicity in C2C12 myotubes | AID 602340 | 330,000 tested, 0.78% active | rescue of ATP level, % at 7.49 µM | ATP luminescence, 48 h; scaled: DMSO 0, geranylgeraniol control 100;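 active = mean ATP rescue above about 67%, or every replicate alone reaching that limit, limit read from the data, passing the limit was not always enough; inconclusive = no clear call, values can overlap the other calls; inactive = mean under the limit and some replicate under it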;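 note: myotubes were challenged with 10 µM simvastatin during compound exposure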
SIRT5 block = inhibitors of human sirtuin-5 desuccinylase. AID 652115. Purified SirT5, succinyl-peptide AMC, trypsin-coupled fluorescence. 330,000 tested, 1.1% active. inhibition, % at 15 µM; in the data active = inhibition above about 15%; inconclusive = no clear call, values can overlap the other calls
Target sequence (Q9NXA8 whole entry, looked up): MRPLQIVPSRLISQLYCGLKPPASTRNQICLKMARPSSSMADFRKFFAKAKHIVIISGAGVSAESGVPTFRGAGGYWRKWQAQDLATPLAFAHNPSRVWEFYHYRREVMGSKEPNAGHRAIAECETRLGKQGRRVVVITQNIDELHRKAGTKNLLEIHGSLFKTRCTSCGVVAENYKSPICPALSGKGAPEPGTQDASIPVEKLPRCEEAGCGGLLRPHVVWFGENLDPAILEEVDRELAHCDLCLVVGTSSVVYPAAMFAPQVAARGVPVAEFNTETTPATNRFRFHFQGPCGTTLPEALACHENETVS
E-selectin induc = induces E-selectin expression in human endothelial cells | P16581 | HUVEC E-selectin immunofluorescence imaging; normalized: neutral wells 0, TNF-alpha wells 100 | activation, % at 7.58 µM | 260,000 tested, 0.37% active;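 active = mean E-selectin-positive cell signal at least 10% of the positive control, reached in at least 60% of replicates, without over 20% cell loss; inconclusive = no rule given, readout overlaps actives, possibly toxicity-flagged; inactive = the rest, including those meeting only one limit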
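Test system – human umbilical vein endothelial cells (HUVEC), E-selectin induction · Input – 3,000 HUVEC seeded per well · Buffer or medium – EGM-2, gelatin · Compound dosing – single-point compound dose · Detection – immunofluorescence imaging · Measure – percent E-selectin-positive cells · Controls – TNF-alpha high, DMSO low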
FN deposition inh = fibronectin deposition inhibition; 350,000 tested, 0.086% active; AID 743247; inhibition, % at 12.6 µM; AH1F fibroblasts, Alexa488-fibronectin deposition fluorescence, overnight;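 active = mean inhibition across replicates of 30% or more, regardless of how many single replicates reach that level; inconclusive = mean under 30% yet at least half of replicates reach 30%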;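 note: positive control wells lacked labelled fibronectin entirely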
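Material: AH1F fibroblast monolayer depositing Alexa488-labelled fibronectin into matrix / Amount: 10000 AH1F cells per well / Signal: fluorescence 485/525 nm / Medium: DMEM, 2% serum / Compound: single dose, pinned / Incubation: 1 h cell adhesion before compound, then overnight fibronectin incubation / Reagent: Alexa488-FN, 24 nM final / Read-out: inhibition of fibronectin deposition signal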
FGF22 binding = FGF22 (human) thermal shift binding; recombinant FGF22 thermal shift, SYPRO orange fluorescence; percent of sucrose octasulfate shift, DMSO zero; 340,000 tested, 1.5% active; activity (Tm shift, normalised), % at 9.99 µM;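 active = mean Tm shift, scaled 0 neutral to 100 positive control, at about 1.3% or above, every replicate too, limit read from the data; inconclusive = no clear call, values can overlap the other calls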
Target sequence (Q9HCT0 whole entry, looked up): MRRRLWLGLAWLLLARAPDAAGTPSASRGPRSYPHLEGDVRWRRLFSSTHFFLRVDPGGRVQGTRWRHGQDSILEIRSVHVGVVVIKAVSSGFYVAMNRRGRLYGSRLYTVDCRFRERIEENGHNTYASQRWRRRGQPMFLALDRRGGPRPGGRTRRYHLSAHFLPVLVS
Ecoli rRNA inh = inhibits bacterial ribosomal RNA function over humanized ribosomes; E. coli WT GFP vs humanized-ribosome RFP mutants, fluorescence, 24 h; hits give low values; DMSO median 0, no signal -100; GFP signal change (wild-type ribosome), % (test concentration not listed); 350,000 tested, 1.6% active;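 active = significant combined selectivity score with lowered wild-type GFP, culture density cut under 30%, mutant RFP and density less affected; inactive = any of these conditions unmet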
AID977621 = wild-type E. coli growth inhibition versus H69 humanized strain – H69 mutant RFP, wild-type GFP, cherry-pick, dose response. shares compounds with Ecoli rRNA inh. fluorescence, 24 h. activity change, negative = inhibition at 50 µM. 1,900 tested, under 10 active;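 active = Wild-type ribosome reporter drop at least double the humanized mutant ribosome reporter drop, growth loss under a set limit; inconclusive = no clear call, values can overlap the other calls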;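 note: wild-type GFP and H69 mutant RFP strains grown together 50/50 in each well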
AID977628 = growth of wild-type and h24-humanized E. coli strains – h24 mutant RFP vs wild-type GFP, cherry-pick, dose response. shares compounds with Ecoli rRNA inh. E. coli WT GFP strain growth, fluorescence, 24 h. activity change, negative = inhibition at 50 µM. 1,900 tested, under 10 active;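 active = compound lowering the normal-ribosome reporter at least twice as much as the humanized-ribosome reporter, growth loss under a set limit; inconclusive = no clear call, values can overlap the other calls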;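 note: wild-type GFP and h24 humanized RFP strains co-cultured 1 to 1 per well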
* = called active by the depositor. A selection: hits, their analogues and other compounds. The true share with any hit is near 4%.

Results for N#Cc1nc(Cc2ccccc2)oc1N1CCCC1 ?
SIRT5 block: -7; FN deposition inh: 6; FGF22 binding: 42; Ecoli rRNA inh: -23*; AID977628: inconclusive

Results for CCN(CC)C(=O)c1ccc(COc2ccccc2Cl)o1 ?
SIRT5 block: -3; E-selectin induc: 0; FN deposition inh: 17; FGF22 binding: 0; Ecoli rRNA inh: -20*; AID977621: 1.5; AID977628: -6.9

How did CNC[C@H]1OCCCC[C@@H](C)Oc2ccc(N(C)C)cc2C(=O)N([C@@H](C)CO)C[C@H]1C do in these assays?
Statin myotox sup: -13; SIRT5 block: 6; E-selectin induc: 0; FGF22 binding: -1; Ecoli rRNA inh: 4

Results for Cc1[nH]nc2c1C(c1ccc(F)cc1)N(Cc1ccccc1)C2=O (stereo not given) ?
SIRT5 block: 1; E-selectin induc: 0; FN deposition inh: 2; FGF22 binding: 0; Ecoli rRNA inh: -21*; AID977628: inconclusive

How did CC(=O)Nc1ccc2c(c1)C(=O)N(C)[C@@H]1CC[C@@H](CC(=O)NCc3ccccc3Cl)O[C@@H]1CO2 do in these assays?
Statin myotox sup: 12; E-selectin induc: 0; FN deposition inh: -3; FGF22 binding: 0; Ecoli rRNA inh: 4

What do the screens show for `CC1CCN(CC(=O)N2CCN(c3ccccc3)CC2)CC1`?
Statin myotox sup: 4; SIRT5 block: -2; E-selectin induc: 0; FN deposition inh: 7; FGF22 binding: 0; Ecoli rRNA inh: 7

Results for Cc1ccc(NC(=O)NCCN2CCCCC2)cc1 ?
Statin myotox sup: -6; SIRT5 block: -1; FN deposition inh: -6; FGF22 binding: 0; Ecoli rRNA inh: 6

What do the screens show for `CC1C=Cc2ccccc2N1C(=O)c1ccccc1` (stereo not given)?
Statin myotox sup: -7; SIRT5 block: -5; FGF22 binding: 0; Ecoli rRNA inh: -32*; AID977621: 2.5

What do the screens show for `Cc1noc(C)c1NC(=O)Nc1ccc2c(c1)C(=O)N([C@H](C)CO)C[C@H](C)[C@H](CN(C)Cc1ccc(Cl)c(Cl)c1)OCCCC[C@H](C)O2`?
SIRT5 block: 7; E-selectin induc: 0; FGF22 binding: 0; Ecoli rRNA inh: -10

Results for CCOC(=O)[C@]12CCC=C1N(Cc1ccccc1)C(=O)[C@H](CC(=O)NCCCCc1ccccc1)C2 ?
SIRT5 block: 2; FN deposition inh: 0; FGF22 binding: 0; Ecoli rRNA inh: 0

How did CCOC(=O)Cn1nc(C)n(-c2c(C)cccc2C)c1=O do in these assays?
Statin myotox sup: 11; SIRT5 block: 0; E-selectin induc: 10; FN deposition inh: -26; FGF22 binding: 0; Ecoli rRNA inh: 3

What do the screens show for `C[C@H](CO)N1C[C@H](C)[C@@H](CN(C)Cc2ccncc2)OCc2ccccc2-c2c(n(C)c3ccccc23)C1=O`?
SIRT5 block: -5; E-selectin induc: -1; FN deposition inh: -1; FGF22 binding: 0; Ecoli rRNA inh: -22*; AID977621: 3.5

How did Cc1cccc(NC(=O)C2CCCN2C(=O)OCC(C)C)c1 (stereo not given) do in these assays?
FN deposition inh: 4

What do the screens show for `CSc1ccccc1NC(=O)c1ccccc1N(Cc1ccccc1)S(C)(=O)=O`?
Statin myotox sup: 102*; SIRT5 block: -3; FGF22 binding: 0; Ecoli rRNA inh: -24*; AID977621: -1.6

Results for O=C(Nc1ccc2nc(-c3ccccc3)[nH]c2c1)c1cccs1 ?
Statin myotox sup: -33; SIRT5 block: -4; FGF22 binding: 0; Ecoli rRNA inh: -32*; AID977621: -9

Results for C[C@@H]1CCCCO[C@@H](CN(C)C(=O)c2ccccc2)[C@H](C)CN([C@@H](C)CO)C(=O)c2cc(NC(=O)Cc3ccccc3)ccc2O1 ?
SIRT5 block: 1; E-selectin induc: 0; FGF22 binding: 1; Ecoli rRNA inh: -25*; AID977628: inconclusive

What do the screens show for `Cc1nn(CC(=O)OCCOc2ccc(Br)cc2)c(C)c1[N+](=O)[O-]`?
SIRT5 block: -4; E-selectin induc: 0; FN deposition inh: 3; FGF22 binding: 0; Ecoli rRNA inh: -25*; AID977621: -12; AID977628: inconclusive

Results for Cc1cccc(Oc2ccc(NC(=O)c3ccccc3C(=O)O)cc2)c1 ?
Statin myotox sup: 3; SIRT5 block: 13; E-selectin induc: -1; FN deposition inh: 4; FGF22 binding: 0; Ecoli rRNA inh: -23*; AID977621: -17; AID977628: inconclusive

What do the screens show for `COc1ccc(C(=O)Nc2nc3ccc(OC)cc3s2)cc1`?
Statin myotox sup: 2; SIRT5 block: -1; E-selectin induc: 0; FN deposition inh: -8; FGF22 binding: 0; Ecoli rRNA inh: -32*; AID977628: inconclusive

How did O=C(Nc1cccc(F)c1)N1[C@@H]2CNC[C@H]1C2c1ccc(-c2ccncc2)cc1 (stereo not given in full) do in these assays?
SIRT5 block: 1; E-selectin induc: 0; FN deposition inh: -1; Ecoli rRNA inh: -25*; AID977621: -18; AID977628: -1.7

How did O=c1[nH]c(C2CCN(S(=O)(=O)c3ccc4c(c3)OCCO4)CC2)nc2c1nnn2Cc1c(F)cccc1Cl do in these assays?
Statin myotox sup: 37; SIRT5 block: -6; E-selectin induc: 0; FN deposition inh: 14; FGF22 binding: 0; Ecoli rRNA inh: -8

What do the screens show for `CC1CCN(C(=O)COC(=O)c2ccccc2NC(=O)c2ccco2)CC1`?
SIRT5 block: 0; FGF22 binding: 0; Ecoli rRNA inh: -32*; AID977621: -16; AID977628: -5.8

What do the screens show for `CS(=O)(=O)N1N=C(c2ccco2)CC1c1cccc([N+](=O)[O-])c1` (stereo not given)?
Statin myotox sup: 9; SIRT5 block: -4; E-selectin induc: -2; FN deposition inh: 3; FGF22 binding: 0; Ecoli rRNA inh: 12

What do the screens show for `O=S(=O)(NC1c2cccc3cccc(c23)C1Sc1ncccn1)c1ccccc1` (stereo not given)?
SIRT5 block: 1; E-selectin induc: 0; FN deposition inh: 3; FGF22 binding: 0; Ecoli rRNA inh: -24*; AID977621: -7.5; AID977628: inconclusive
